Data as given in ChEMBL document CHEMBL1124186, “Synthesis and evaluation of tylosin-related macrolides modified at the aldehyde function: a new series of orally effective antibiotics” (1988).
Converted amounts (≈) assume the structure as drawn.

What was measured:
[1] = tested on: Bacteroides fragilis; assay: In vitro antimicrobial activity against anaerobic bacteria bacteroides fragilis 111; format: functional
[2] = tested on: Bacteroides fragilis; assay: In vitro antimicrobial activity against anaerobic bacteria bacteroides fragilis 1877; format: functional
[3] = tested on: Bacteroides fragilis; assay: In vitro antimicrobial activity against anaerobic bacteria bacteroides fragilis 1936B,; format: functional
[4] = tested on: Eikenella corrodens; assay: In vitro antimicrobial activity against anaerobic bacteria bacteroides corrodens 1874; format: functional
[5] = tested on: Phocaeicola vulgatus; assay: In vitro antimicrobial activity against anaerobic bacteria bacteroides vulgatus 1211; format: functional
[6] = tested on: Prevotella melaninogenica; assay: In vitro antimicrobial activity against anaerobic bacteria bacteroides melaninogenicus 1856,; format: functional
[7] = tested on: Bacteroides thetaiotaomicron; assay: In vitro antimicrobial activity against anaerobic bacteria bacteroides thetaiotaomicron 1438; format: functional
[8] = tested on: Clostridioides difficile; assay: In vitro antimicrobial activity against anaerobic bacteria Clostridium difficile 2994; format: functional
[9] = tested on: Clostridium perfringens; assay: In vitro antimicrobial activity against anaerobic bacteria clostridium perfringens 81,; format: functional
[10] = tested on: Clostridium septicum; assay: In vitro antimicrobial activity against anaerobic bacteria clostridium septicum 1128; format: functional
[11] = tested on: Chlamydia trachomatis; assay: In vitro antimicrobial activity against chlamydia trachomatis.; format: functional
[12] = tested on: Fusobacterium; assay: In vitro antimicrobial activity against anaerobic bacteria fusobacterium symbiosum 1470; format: functional
[13] = tested on: Haemophilus influenzae; assay: In vitro antimicrobial activity against aerobic bacteria Haemophilus influenzae 76; format: functional
[14] = tested on: Haemophilus influenzae; assay: In vitro antimicrobial activity against aerobic bacteria Haemophilus influenzae MX366,; format: functional
[15] = tested on: Haemophilus influenzae; assay: In vitro antimicrobial activity against Haemophilus influenzae.; format: functional
[16] = tested on: Haemophilus parainfluenzae; assay: In vitro antimicrobial activity against aerobic bacteria Haemophilus parainfluenzae 9796; format: functional
[17] = In vitro antimicrobial activity against anaerobic bacteria peptostreptococcus intermedius 1264; format: functional
[18] = tested on: Peptoniphilus asaccharolyticus; assay: In vitro antimicrobial activity against anaerobic bacteria peptococcus asaccharolyticus 1302; format: functional
[19] = tested on: Anaerococcus prevotii; assay: In vitro antimicrobial activity against anaerobic bacteria peptococcus prevoti 1281; format: functional
[20] = tested on: Cutibacterium acnes; assay: In vitro antimicrobial activity against anaerobic bacteria propionibacterium acnes 79; format: functional
[21] = tested on: Streptococcus; assay: In vitro antimicrobial activity against aerobic bacteria Streptococcus B 14; format: functional
[22] = tested on: Streptococcus; assay: In vitro antimicrobial activity against aerobic bacteria Streptococcus D 8043; format: functional
[23] = tested on: Streptococcus; assay: In vitro antimicrobial activity against aerobic bacteria Streptococcus D 9960; format: functional
[24] = tested on: Staphylococcus epidermidis; assay: In vitro antimicrobial activity against aerobic bacteria Streptococcus epi 270; format: functional
[25] = tested on: Staphylococcus aureus; assay: In vitro antimicrobial activity against Staphylococcus aureus X1; format: functional
[26] = tested on: Staphylococcus aureus; assay: In vitro antimicrobial activity against aerobic bacteria Staphylococcus aureus 513E; format: functional
[27] = tested on: Staphylococcus aureus; assay: In vitro antimicrobial activity against aerobic bacteria Staphylococcus aureus V140,; format: functional
[28] = tested on: Staphylococcus aureus; assay: In vitro antimicrobial activity against aerobic bacteria Staphylococcus aureus V41; format: functional
[29] = tested on: Staphylococcus aureus; assay: In vitro antimicrobial activity against aerobic bacteria Staphylococcus aureus X400; format: functional
[30] = tested on: Streptococcus pneumoniae; assay: In vivo effective dose against experimental infections in mice Streptococcus pneumoniae park when administered orally; format: functional; settings: po
[31] = tested on: Streptococcus pneumoniae; assay: In vivo effective dose against experimental infections in mice Streptococcus pneumoniae park when administered sc; format: functional
[32] = tested on: Streptococcus pneumoniae; assay: In vitro antimicrobial activity against aerobic bacteria Streptococcus pneumoniae B1-438; format: functional, streptococcus pneum
[33] = tested on: Streptococcus pyogenes; assay: In vivo effective dose against experimental infections in rodent caused by Streptococcus pyogenes C203 when administered sc; format: functional
[34] = tested on: Streptococcus pneumoniae; assay: In vitro antimicrobial activity against Streptococcus pneumoniae; format: functional
[35] = tested on: Staphylococcus epidermidis; assay: In vitro antimicrobial activity against Staphylococcus epidermidis EPI1; format: functional
[36] = tested on: Staphylococcus epidermidis; assay: In vitro antimicrobial activity against aerobic bacteria Streptococcus epi 222; format: functional
[37] = tested on: Enterococcus faecium; assay: In vitro antimicrobial activity against Streptococcus faecium X66; format: functional, streptococcus fae-cium
[38] = tested on: Streptococcus pyogenes; assay: In vitro antimicrobial activity against Streptococcus pyogenes C203; format: functional
[39] = tested on: Streptococcus; assay: In vitro antimicrobial activity against aerobic bacteria Streptococcus B 5; format: functional
[40] = tested on: Staphylococcus aureus; assay: In vitro antimicrobial activity against aerobic bacteria Staphylococcus aureus V135; format: functional
[41] = tested on: Haemophilus influenzae; assay: In vitro antimicrobial activity against aerobic bacteria Haemophilus influenzae 465; format: functional
[42] = tested on: Prevotella melaninogenica; assay: In vitro antimicrobial activity against anaerobic bacteria bacteroides melaninogenicus 2736; format: functional
[43] = tested on: Fusobacterium necrophorum; assay: In vitro antimicrobial activity against anaerobic bacteria usobacterium necrophorum 6054A; format: functional
[44] = tested on: Collinsella aerofaciens; assay: In vitro antimicrobial activity against anaerobic bacteria eubacterium aerofaciens 1235; format: functional
[45] = tested on: Streptococcus; assay: In vitro antimicrobial activity against aerobic bacteria Streptococcus D 2041; format: functional
[46] = tested on: Peptostreptococcus anaerobius; assay: In vitro antimicrobial activity against anaerobic bacteria eubacterium peptostreptococcus anaerobius 1428,; format: functional
[47] = tested on: Streptococcus pyogenes; assay: In vivo effective dose against experimental infections in rodent caused by Streptococcus pyogenes C203 when administered orally; format: functional; settings: po
[48] = tested on: Mus musculus; assay: Peripheral plasma levels in mice after oral administration of 100 mg/kg dose for 0.5 hr; format: functional, organism-based; design: dose 100 mg/kg
How it was run: (§1)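 Mice were given the compound orally and sampled for peripheral plasma at each time point. Plasma was assayed microbiologically against Micrococcus luteus seeded in Antibiotic Medium 1. Inhibition zone sizes were read, and concentrations were calculated from each compound's own standard curve. Each value is the mean of five mice per time point.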

[49] = tested on: Mus musculus; assay: Peripheral plasma levels in mice after oral administration of 100 mg/kg dose for 1 hr; format: functional, organism-based; design: dose 100 mg/kg; how it was run: as §1
[50] = tested on: Mus musculus; assay: Peripheral plasma levels in mice after oral administration of 100 mg/kg dose for 2 hr; format: functional, organism-based; design: dose 100 mg/kg; how it was run: as §1
[51] = tested on: Rattus norvegicus; assay: Peripheral plasma levels in rats after oral administration of 100 mg/kg dose for 0.25 hr; format: functional, organism-based; design: dose 100 mg/kg
How it was run: (§2)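 Rats received 100 mg/kg orally and were sampled for peripheral plasma. Concentrations were measured by Micrococcus luteus agar-diffusion microbiological assay in Antibiotic Medium 1, with zone sizes converted using the standard curve for the appropriate compound. Each value is the average of three rats per time point.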

[52] = tested on: Rattus norvegicus; assay: Peripheral plasma levels in rats after oral administration of 100 mg/kg dose for 0.5 hr; format: functional, organism-based; design: dose 100 mg/kg; how it was run: as §2
[53] = tested on: Rattus norvegicus; assay: Peripheral plasma levels in rats after oral administration of 100 mg/kg dose for 1 hr; format: functional, organism-based; design: dose 100 mg/kg; how it was run: as §2
[54] = tested on: Rattus norvegicus; assay: Peripheral plasma levels in rats after oral administration of 100 mg/kg dose for 2 hr; format: functional, organism-based; design: dose 100 mg/kg; how it was run: as §2
[55] = tested on: Rattus norvegicus; assay: Peripheral plasma levels in rats after oral administration of 100 mg/kg dose for 4 hr; format: functional, organism-based; design: dose 100 mg/kg; how it was run: as §2
[56] = tested on: Streptococcus pneumoniae; assay: In vivo effective dose against experimental infections in mice Strep. pneumoniae park when administered sc; format: functional
[57] = tested on: Streptococcus pneumoniae; assay: In vivo effective dose against experimental infections in mice Strep. pneumoniae park when administered orally; format: functional; settings: po
[58] = tested on: Staphylococcus aureus; assay: In vivo effective dose against experimental infections in mice Staphylococcus aureus X1 when administered orally; format: functional; settings: po
[59] = tested on: Staphylococcus aureus; assay: In vivo effective dose against experimental infections in mice Staphylococcus aureus X1 when administered sc; format: functional

CC[C@H]1OC(=O)C[C@@H](O)[C@H](C)[C@@H](O[C@@H]2O[C@H](C)[C@@H](O)[C@H](N(C)C)[C@H]2O)[C@@H](CCOc2ccc(-c3ccccc3)cc2)C[C@@H](C)C(=O)/C=C/C(C)=C/[C@@H]1CO[C@@H]1O[C@H](C)[C@@H](O)[C@@H](OC)[C@H]1OC
MIC [1]: 4 µg/mL (≈ 4.32 µM) | MIC [2]: 2 µg/mL (≈ 2.16 µM) | MIC [3]: 4 µg/mL (≈ 4.32 µM) | MIC [4]: 2 µg/mL (≈ 2.16 µM) | MIC [5]: < 0.5 µg/mL | MIC [6]: < 0.5 µg/mL | MIC [7]: 2 µg/mL (≈ 2.16 µM) | MIC [8]: < 0.5 µg/mL | MIC [9]: < 0.5 µg/mL | MIC [10]: < 0.5 µg/mL | MIC [11]: > 2 µg/mL | MIC [12]: 2 µg/mL (≈ 2.16 µM) | MIC [13]: 16 µg/mL (≈ 17.3 µM) | MIC [14]: 16 µg/mL (≈ 17.3 µM) | MIC [15]: 16 µg/mL (≈ 17.3 µM) | MIC [16]: 32 µg/mL (≈ 34.6 µM) | MIC [17]: < 0.5 µg/mL | MIC [18]: < 0.5 µg/mL | MIC [19]: 1 µg/mL (≈ 1.08 µM) | MIC [20]: < 0.5 µg/mL | MIC [21]: 1 µg/mL (≈ 1.08 µM) | MIC [22]: 0.25 µg/mL (≈ 0.27 µM) | MIC [23]: 0.5 µg/mL (≈ 0.54 µM) | MIC [24]: 128 µg/mL (≈ 138 µM) | MIC [25]: 0.5 µg/mL (≈ 0.54 µM) | MIC [26]: 0.25 µg/mL (≈ 0.27 µM) | MIC [27]: 0.25 µg/mL (≈ 0.27 µM) | MIC [28]: 0.25 µg/mL (≈ 0.27 µM) | MIC [29]: 0.25 µg/mL (≈ 0.27 µM) | ED50 [30]: 37 mg/kg | ED50 [31]: > 20 mg/kg | MIC [32]: 32 µg/mL (≈ 34.6 µM) | ED50 [33]: > 10 mg/kg | MIC [34]: 0.25 µg/mL (≈ 0.27 µM) | MIC [35]: 0.5 µg/mL (≈ 0.54 µM) | MIC [36]: 0.12 µg/mL (≈ 0.13 µM) | MIC [37]: 0.5 µg/mL (≈ 0.54 µM) | MIC [38]: 0.25 µg/mL (≈ 0.27 µM) | MIC [39]: 2 µg/mL (≈ 2.16 µM) | MIC [40]: 0.25 µg/mL (≈ 0.27 µM) | MIC [41]: 16 µg/mL (≈ 17.3 µM) | MIC [42]: < 0.5 µg/mL | MIC [43]: 4 µg/mL (≈ 4.32 µM) | MIC [44]: < 0.5 µg/mL | MIC [45]: 0.5 µg/mL (≈ 0.54 µM) | MIC [46]: < 0.5 µg/mL | ED50 [47]: 25 mg/kg

CC[C@H]1OC(=O)C[C@@H](O)[C@H](C)[C@@H](O[C@@H]2O[C@H](C)[C@@H](O)[C@H](N(C)C)[C@H]2O)[C@@H](CCN2CCCCCCC2)C[C@@H](C)C(=O)/C=C/C(C)=C/[C@@H]1CO[C@@H]1O[C@H](C)[C@@H](O)[C@@H](OC)[C@H]1OC
MIC [15]: 8 µg/mL (≈ 9.2 µM) | Concentration [48]: 0.1 µg/mL | Concentration [49]: 0.1 µg/mL | Concentration [50]: 0.1 µg/mL | Concentration [51]: 0.3 µg/mL | Concentration [52]: 0.4 µg/mL | Concentration [53]: 0.2 µg/mL | Concentration [54]: 1.1 µg/mL | Concentration [55]: 0.2 µg/mL | ED50 [56]: > 20 mg/kg | MIC [25]: 0.5 µg/mL (≈ 0.575 µM) | ED50 [57]: > 50 mg/kg | ED50 [33]: 0.9 mg/kg | MIC [34]: 0.25 µg/mL (≈ 0.288 µM) | MIC [35]: 0.5 µg/mL (≈ 0.575 µM) | ED50 [58]: 25 mg/kg | ED50 [59]: 2 mg/kg | MIC [37]: 4 µg/mL (≈ 4.6 µM) | MIC [38]: 0.25 µg/mL (≈ 0.288 µM) | ED50 [47]: 20 mg/kg
